ChEMBL document CHEMBL3102720, “Structure-activity relationship study of permethyl ningalin B analogues as P-glycoprotein chemosensitizers” (J Med Chem, 2013)
Calls of active or inactive are those of the source. No cut-off for these calls is given here.

Tests used:
[1] = target: T1, ATP-dependent translocase ABCB1 (Homo sapiens, UniProt P08183); assay: Modulation of p-gp (unknown origin) transfected in human MDA435/LCC6MDR cells assessed as potentiation of paclitaxel-induced cytotoxicity at 1 uM after 5 days by MTS assay relative to untreated control; format: cell-based; conditions: 120 h
T1 sequence (P08183 whole entry): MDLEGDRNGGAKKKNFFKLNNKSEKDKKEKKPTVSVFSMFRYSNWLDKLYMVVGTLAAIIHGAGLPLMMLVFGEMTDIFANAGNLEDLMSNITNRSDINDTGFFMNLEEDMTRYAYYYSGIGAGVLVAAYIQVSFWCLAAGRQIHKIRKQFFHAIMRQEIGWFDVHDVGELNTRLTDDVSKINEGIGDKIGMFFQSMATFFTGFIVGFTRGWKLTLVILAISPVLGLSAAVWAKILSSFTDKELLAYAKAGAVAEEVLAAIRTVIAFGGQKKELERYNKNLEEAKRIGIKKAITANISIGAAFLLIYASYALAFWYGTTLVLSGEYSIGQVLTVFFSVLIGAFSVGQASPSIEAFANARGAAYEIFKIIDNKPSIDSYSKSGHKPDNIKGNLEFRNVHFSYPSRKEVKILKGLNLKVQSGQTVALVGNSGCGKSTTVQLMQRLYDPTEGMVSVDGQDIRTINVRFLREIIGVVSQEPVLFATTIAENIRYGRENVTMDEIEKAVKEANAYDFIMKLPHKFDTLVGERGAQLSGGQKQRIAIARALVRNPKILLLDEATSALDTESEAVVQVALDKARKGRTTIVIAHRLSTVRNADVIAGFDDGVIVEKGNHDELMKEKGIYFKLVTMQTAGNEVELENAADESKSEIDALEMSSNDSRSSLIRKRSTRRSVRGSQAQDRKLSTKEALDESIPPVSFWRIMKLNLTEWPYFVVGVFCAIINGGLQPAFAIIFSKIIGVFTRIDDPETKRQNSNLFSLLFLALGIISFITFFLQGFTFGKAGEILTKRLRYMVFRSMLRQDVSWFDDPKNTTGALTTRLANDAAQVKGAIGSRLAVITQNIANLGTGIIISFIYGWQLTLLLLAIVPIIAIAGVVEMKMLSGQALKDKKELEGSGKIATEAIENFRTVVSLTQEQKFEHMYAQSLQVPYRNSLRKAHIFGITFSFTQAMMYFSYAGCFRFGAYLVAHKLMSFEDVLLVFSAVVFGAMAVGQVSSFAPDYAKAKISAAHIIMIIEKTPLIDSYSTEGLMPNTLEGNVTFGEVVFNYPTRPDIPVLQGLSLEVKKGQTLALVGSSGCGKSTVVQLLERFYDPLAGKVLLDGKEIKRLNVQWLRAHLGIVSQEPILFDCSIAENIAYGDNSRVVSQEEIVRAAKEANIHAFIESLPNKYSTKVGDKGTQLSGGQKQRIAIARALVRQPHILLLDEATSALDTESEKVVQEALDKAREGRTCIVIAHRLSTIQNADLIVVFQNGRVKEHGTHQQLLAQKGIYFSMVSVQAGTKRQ
In short: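 6000 LCC6MDR or LCC6 cells per well co-incubated with paclitaxel with or without 1 μM modulator for 5 days at 37 °C. […] RF = IC50 without modulator divided by IC50 with modulator. N = 2–3 experiments; mean ± SEM.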

Homo sapiens [2] = species: Homo sapiens; assay: Ratio of verapamil EC50 to compound EC50 for modulation of p-gp (unknown origin) transfected in human MDA435/LCC6MDR cells assessed as reversal of paclitaxel resistance; format: cell-based
[3] = target: T2, Broad substrate specificity ATP-binding cassette transporter ABCG2 (Homo sapiens, UniProt Q9UNQ0); assay: Modulation of BCRP (unknown origin) transfected in human HEK293/R2 cells assessed as potentiation of topotecan-induced cytotoxicity at 1 uM after 5 days by MTS assay relative to untreated control; format: cell-based; conditions: hek293/r2, 120 h
T2 sequence (Q9UNQ0 whole entry): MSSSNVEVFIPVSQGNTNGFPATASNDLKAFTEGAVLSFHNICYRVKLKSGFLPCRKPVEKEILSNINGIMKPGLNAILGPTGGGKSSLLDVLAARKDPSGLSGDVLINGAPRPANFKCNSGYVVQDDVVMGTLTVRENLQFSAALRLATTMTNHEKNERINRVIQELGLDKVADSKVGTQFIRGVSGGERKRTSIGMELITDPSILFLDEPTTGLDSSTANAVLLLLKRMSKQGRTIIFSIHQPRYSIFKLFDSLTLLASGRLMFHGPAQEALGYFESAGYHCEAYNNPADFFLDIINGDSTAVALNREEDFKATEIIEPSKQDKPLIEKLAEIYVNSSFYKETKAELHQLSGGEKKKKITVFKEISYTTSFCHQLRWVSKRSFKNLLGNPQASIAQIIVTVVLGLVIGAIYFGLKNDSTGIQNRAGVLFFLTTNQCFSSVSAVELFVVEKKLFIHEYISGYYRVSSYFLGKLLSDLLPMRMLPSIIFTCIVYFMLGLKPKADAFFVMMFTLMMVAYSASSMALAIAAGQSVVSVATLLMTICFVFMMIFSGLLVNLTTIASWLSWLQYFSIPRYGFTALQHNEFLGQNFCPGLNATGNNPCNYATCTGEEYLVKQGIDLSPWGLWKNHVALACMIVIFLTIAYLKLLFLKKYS
In short: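 4500 HEK293/R2 or HEK293/pcDNA3.1 cells per well co-incubated with topotecan with or without 1 μM modulator for 5 days at 37 °C. Readout was MTS/PMS absorbance at 490 nm after 2 h. RF = IC50 without modulator divided by IC50 with modulator. N = 2–4 experiments.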

[4] = target: Multidrug resistance-associated protein 1 (Homo sapiens, UniProt P33527); assay: Modulation of MRP1 (unknown origin) transfected in human 2008/MRP1 cells assessed as potentiation of doxorubicin-induced cytotoxicity at 1 uM after 5 days by MTS assay relative to untreated control; format: cell-based; conditions: 2008/mrp1, 120 h
Multidrug resistance-associated protein 1, sequence (P33527 whole entry): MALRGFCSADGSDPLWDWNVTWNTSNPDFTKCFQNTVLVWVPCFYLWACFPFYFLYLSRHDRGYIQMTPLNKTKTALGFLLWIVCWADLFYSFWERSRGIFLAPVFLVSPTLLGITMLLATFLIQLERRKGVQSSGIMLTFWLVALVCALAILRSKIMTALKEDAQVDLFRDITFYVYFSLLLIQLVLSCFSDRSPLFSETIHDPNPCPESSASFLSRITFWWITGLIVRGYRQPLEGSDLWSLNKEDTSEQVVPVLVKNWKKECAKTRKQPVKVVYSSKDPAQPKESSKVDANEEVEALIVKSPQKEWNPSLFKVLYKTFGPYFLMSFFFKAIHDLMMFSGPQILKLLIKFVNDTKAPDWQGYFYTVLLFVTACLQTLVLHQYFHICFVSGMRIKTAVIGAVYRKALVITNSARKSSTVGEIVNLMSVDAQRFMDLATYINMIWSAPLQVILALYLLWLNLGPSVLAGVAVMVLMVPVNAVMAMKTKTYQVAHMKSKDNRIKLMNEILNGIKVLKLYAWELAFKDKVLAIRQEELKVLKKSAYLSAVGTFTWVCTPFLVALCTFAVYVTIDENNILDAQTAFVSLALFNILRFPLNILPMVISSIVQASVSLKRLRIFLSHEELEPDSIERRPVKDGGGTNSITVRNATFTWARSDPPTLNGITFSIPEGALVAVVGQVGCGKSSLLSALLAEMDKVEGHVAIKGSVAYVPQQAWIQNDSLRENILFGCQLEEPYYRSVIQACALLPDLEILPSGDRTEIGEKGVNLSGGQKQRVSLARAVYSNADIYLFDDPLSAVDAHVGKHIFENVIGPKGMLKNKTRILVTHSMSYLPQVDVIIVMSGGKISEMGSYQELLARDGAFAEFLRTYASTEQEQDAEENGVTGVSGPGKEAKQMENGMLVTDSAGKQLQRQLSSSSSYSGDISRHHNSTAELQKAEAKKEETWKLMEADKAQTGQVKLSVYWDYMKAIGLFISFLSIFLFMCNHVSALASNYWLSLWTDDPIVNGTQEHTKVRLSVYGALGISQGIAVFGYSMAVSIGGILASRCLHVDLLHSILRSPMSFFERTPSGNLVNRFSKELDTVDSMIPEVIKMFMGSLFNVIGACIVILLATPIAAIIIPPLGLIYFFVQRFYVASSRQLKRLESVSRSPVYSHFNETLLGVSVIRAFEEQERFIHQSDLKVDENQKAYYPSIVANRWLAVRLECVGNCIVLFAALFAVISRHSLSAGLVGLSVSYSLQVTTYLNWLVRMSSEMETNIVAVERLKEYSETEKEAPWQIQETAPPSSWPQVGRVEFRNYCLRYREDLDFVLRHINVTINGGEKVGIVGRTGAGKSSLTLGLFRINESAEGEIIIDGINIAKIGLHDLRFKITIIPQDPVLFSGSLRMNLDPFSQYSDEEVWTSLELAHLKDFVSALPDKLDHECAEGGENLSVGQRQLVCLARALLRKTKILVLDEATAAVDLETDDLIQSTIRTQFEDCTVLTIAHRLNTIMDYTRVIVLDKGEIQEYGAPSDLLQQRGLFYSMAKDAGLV

[5] = target: T1, ATP-dependent translocase ABCB1; assay: Modulation of p-gp (unknown origin) transfected in human MDA435/LCC6MDR cells assessed as increase in intracellular drug accumulation at 20 to 200 uM after 150 mins by reverse phase-HPLC analysis; format: cell-based; conditions: 2.5 h
In short: (§1)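 3 × 10^6 LCC6 or LCC6MDR cells incubated with 20 or 200 μM analogue at 37 °C for 150 min. Cells were then pelleted, washed with cold PBS pH 7.4, lysed in 100% methanol by vortexing for 5 min and spun. The supernatant was analysed by reversed-phase C18 HPLC with UV-vis detection. N = 2 independent experiments.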

[6] = Drug uptake in human MDA435/LCC6 cells at 20 to 200 uM after 150 mins by reverse phase-HPLC analysis; format: ADME, cell-based; conditions: mda-435/lcc6, 2.5 h; in short: as §1
[7] = target: T1, ATP-dependent translocase ABCB1; assay: Inhibition of p-gp (unknown origin) transfected in human MDA435/LCC6MDR cells assessed as reversal of doxorubicin drug resistance relative to control; format: cell-based
[8] = target: T1, ATP-dependent translocase ABCB1; assay: Modulation of p-gp (unknown origin) transfected in human MDA435/LCC6MDR cells assessed as induction of doxorubicin accumulation at 1 uM after 150 mins by spectrofluorometric analysis relative to control; format: cell-based; conditions: 2.5 h
In short: (§2)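 1 × 10^6 LCC6 or LCC6MDR cells incubated with 20 μM doxorubicin plus 1 μM analogue at 37 °C for 150 min; 0.1% DMSO served as negative control. Cells were washed with cold PBS and lysed in 0.75 M HCl/0.2% Triton X-100 in 2-propanol. Supernatant DOX fluorescence was read at ex 460/em 610 nm. N = 3–5 experiments; Student's t test.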

MDA-435/LCC6 = assay: Induction of doxorubicin accumulation in human MDA435/LCC6 cells at 1 uM after 150 mins by spectrofluorometric analysis; format: functional, cell-based; in short: as §2
P-gp (unknown origin) = assay: Therapeutic index, ratio of IC50 for mouse L929 cells to EC50 for modulation of p-gp (unknown origin) transfected in human MDA435/LCC6MDR cells assessed as reversal of paclitaxel resistance; format: cell-based; conditions: read-out: Ratio IC50/EC50
In short: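 Therapeutic index = L929 cytotoxicity IC50 (10 000 cells, 3-day MTS) divided by EC50 for reversing paclitaxel resistance in LCC6MDR (5-day MTS co-incubation with modulator series). N = 2–5 experiments.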

L929 = assay: Cytotoxicity against mouse L929 cells assessed as growth inhibition after 3 days by MTS assay; format: cell-based; conditions: L929, 72 h
In short: (§3)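 10 000 cells per well exposed to a concentration series of analogue for 3 days at 37 °C. Growth read by MTS proliferation assay and IC50 determined. Cells were cultured in DMEM with 10% heat-inactivated FBS and penicillin/streptomycin at 37 °C under 5% CO2.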

[9] = Cytotoxicity against human MDA435/LCC6MDR cells assessed as growth inhibition after 3 days by MTS assay; format: functional, cell-based; conditions: 72 h; in short: as §3
[10] = Cytotoxicity against human MDA435/LCC6 cells assessed as growth inhibition after 3 days by MTS assay; format: functional, cell-based; conditions: MDA-435/LCC6, 72 h; in short: as §3
Homo sapiens [11] = species: Homo sapiens; assay: Ratio of compound activity to verapamil activity for modulation of p-gp (unknown origin) transfected in human MDA435/LCC6MDR cells assessed as potentiation of paclitaxel-induced cytotoxicity; format: cell-based

Compound	fold change (FC) [1]	further results
COc1ccc(C2=C(c3ccc(OC)c(OC)c3)C(=O)N(Cc3cc(OC(C)C)c(OC(C)C)c(OC(C)C)c3)C2=O)cc1OC	8.5	–
COc1ccc(C2=C(c3cc(OC)c(OC)c(OC)c3)C(=O)N(CC(=O)c3ccc(OCc4ccccc4)cc3)C2=O)cc1OC	16.8	–
COc1ccc(C(=O)CN2C(=O)C(c3ccc(OC)c(OC)c3)=C(c3cc(OC)c(OC)c(OC)c3)C2=O)cc1	7.2	–
COc1ccc(C2=C(c3ccc(OC)c(OC)c3)C(=O)N(CC(=O)OC(C)(C)C)C2=O)cc1OC	3.3	–
COc1ccc(C(=O)CN2C(=O)C(c3cc(OC)c(OC)c(OC)c3)=C(c3cc(OC)c(OC)c(OC)c3)C2=O)cc1OC	3.3	–
COc1ccc(C2=C(c3ccc(OC)c(OC)c3)C(=O)N(CC(=O)c3ccc(OCc4ccccc4)c(OC)c3)C2=O)cc1OC	42.7	Ratio EC50 (Homo sapiens [2]): 4.8; fold change (FC) [3]: 6.9; fold change (FC) [4]: 1.1; Activity [5]: Active; Drug uptake [6]: Active; fold change (FC) [7]: 5.6; fold change (FC) [8]: 2.2; Activity (MDA-435/LCC6): inactive; selectivity ratio (P-gp (unknown origin)): > 1070; IC50 (L929): > 100 µM; IC50 [9]: > 100 µM; IC50 [10]: > 100 µM
COc1ccc(CN2C(=O)C(c3ccc(OC)c(OC)c3)=C(c3cc(OC)c(OC)c(OC)c3)C2=O)cc1OC	13.2	–
COc1ccc(C2=C(c3cc(OC)c(OC)c(OC)c3)C(=O)N(Cc3cc(OC)c(OC)c(OC)c3)C2=O)cc1OC	7.4	–
COc1ccc(C2=C(c3ccc(OC)c(OC)c3)C(=O)N(CC(=O)c3ccc(OCc4ccccc4)cc3)C2=O)cc1OC	10.4	–
COc1ccc(C2=C(c3ccc(OC)c(OC)c3)C(=O)N(CC(=O)c3cc(OC)c(OC)c(OC)c3)C2=O)cc1OC	9.3	–
CCOc1cc(CN2C(=O)C(c3ccc(OC)c(OC)c3)=C(c3ccc(OC)c(OC)c3)C2=O)cc(OCC)c1OCC	1.9	–
COc1ccc(C2=C(c3ccc(OC)c(OC)c3)C(=O)N(CC(=O)O)C2=O)cc1OC	0.9	–
CCOC(=O)CN1C(=O)C(c2ccc(OC)c(OC)c2)=C(c2ccc(OC)c(OC)c2)C1=O	7	–
COc1ccc(C(=O)CN2C(=O)C(c3ccc(OC)c(OC)c3)=C(c3cc(OC)c(OC)c(OC)c3)C2=O)cc1OC	5.1	–
COc1ccc(C2=C(c3cc(OC)c(OC)c(OC)c3)C(=O)N(CC(=O)c3ccc(OCc4ccccc4)c(OC)c3)C2=O)cc1OC	42.7	Ratio EC50 (Homo sapiens [2]): 4.1; fold change (FC) [3]: 8.2; fold change (FC) [4]: 1.2; fold change (FC) [7]: 5.6; fold change (FC) [8]: 2.3; Activity (MDA-435/LCC6): inactive; selectivity ratio (P-gp (unknown origin)): > 909; IC50 (L929): > 100 µM; IC50 [9]: > 100 µM; IC50 [10]: > 100 µM
COc1ccc(C(=O)CN2C(=O)C(c3cc(OC)c(OC)c(OC)c3)=C(c3cc(OC)c(OC)c(OC)c3)C2=O)cc1	4.9	–
COc1ccc(CCN2C(=O)C(c3ccc(OC)c(OC)c3)=C(c3cc(OC)c(OC)c(OC)c3)C2=O)cc1OC	4.6	–
COc1ccc(CCN(C)CCCC(C#N)(c2ccc(OC)c(OC)c2)C(C)C)cc1OC (stereo not given)	–	Activity (MDA-435/LCC6): inactive
COc1ccc(C2=C(c3ccc(OC)c(OC)c3)C(=O)N(CCn3cnc4c(N)ncnc43)C2=O)cc1OC	1.7	–
COc1ccc(CCN2C(=O)C(c3ccc(OC)c(OC)c3)=C(c3cc(OC)c(OC)c(OC)c3)C2=O)cc1	12.7	–
COc1ccc(C2=C(c3cc(OC)c(OC)c(OC)c3)C(=O)N(c3cc(OC)c(OC)c(OC)c3)C2=O)cc1OC	1.5	–
C=CCOc1cc(CN2C(=O)C(c3ccc(OC)c(OC)c3)=C(c3ccc(OC)c(OC)c3)C2=O)cc(OCC=C)c1OCC=C	3.8	–
COc1ccc(CN2C(=O)C(c3ccc(OC)c(OC)c3)=C(c3cc(OC)c(OC)c(OC)c3)C2=O)cc1	18	Ratio (Homo sapiens [11]): 4
C=CCOc1cc(CN2C(=O)C(c3ccc(OC)c(OC)c3)=C(c3cc(OC)c(OC)c(OC)c3)C2=O)cc(OCC=C)c1OCC=C	6.8	–
COc1ccc(C2=C(c3ccc(OC)c(OC)c3)C(=O)N(CCn3cnc4c(=O)n(C)c(=O)n(C)c43)C2=O)cc1OC	1.2	–
COc1ccc(C2=C(c3cc(OC)c(OC)c(OC)c3)C(=O)N(CC(=O)c3cc(OC)c(OC)c(OC)c3)C2=O)cc1OC	3.8	–
COc1cc(C(=O)CN2C(=O)C(c3cc(OC)c(OC)c(OC)c3)=C(c3cc(OC)c(OC)c(OC)c3)C2=O)cc(OC)c1OC	1.8	–
